# Reference: ChEMBL document CHEMBL4689842, “EUbOPEN Chemogenomics Library wave 1” (2021)
# Tested on: Fibroblast
# Test: Multiplex assay against human fibroblast
# Format: toxicity, cell-based
# In short: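 Live cells carried four stains from seeding: Hoechst33342, BioTracker Green Microtubule Cytoskeleton Dye, MitoTracker Red and Annexin V Alexa Fluor 680. They were imaged on a CQ1 microscope at 37°C and 5% CO2 after compound addition. Using CellPathfinder machine-learning gating, cells were split into Hoechst high-intensity objects or normal cells, normal cells into healthy, pyknosed or fragmented nuclei, and pyknosed cells into mitotic or apoptotic; tubulin, mitochondrial-mass and membrane-permeability phenotypes are per cents of healthy-nucleus cells.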
# [1] = 12 h, 1 µM, compound concentration 1 uM, replicate 1
# [2] = 12 h, 1 µM, compound concentration 1 uM, replicate 2
# [3] = 12 h, 10 µM, compound concentration 10 uM, replicate 1
# [4] = 12 h, 10 µM, compound concentration 10 uM, replicate 2
# [5] = 24 h, 1 µM, compound concentration 1 uM, replicate 1
# [6] = 24 h, 1 µM, compound concentration 1 uM, replicate 2
# [7] = 24 h, 10 µM, compound concentration 10 uM, replicate 1
# [8] = 24 h, 10 µM, compound concentration 10 uM, replicate 2
# [9] = 48 h, 1 µM, compound concentration 1 uM, replicate 1
# [10] = 48 h, 1 µM, compound concentration 1 uM, replicate 2
# [11] = 48 h, 10 µM, compound concentration 10 uM, replicate 1
# [12] = 48 h, 10 µM, compound concentration 10 uM, replicate 2
smiles,measurement,setting,value
O=C1N/C(=N/c2ccccc2F)S/C1=C\c1ccc(C(=O)O)cc1,Population Apoptotic (%),[1],68%
same,Population Fragmented Nuclei (%),[1],29%
same,Population Healthy Nuclei (%),[1],37%
same,Population Hoechst High Intensity Objects (%),[1],13%
same,Population Membrane Permeable-Phenotype (%),[1],27%
same,Population Mitochondria Different-Phenotype (%),[1],2%
same,Population Mitotic Cells (%),[1],31%
same,Population Normal (%),[1],86%
same,Population Pyknosed Nuclei (%),[1],32%
same,Population Tubulin-Different-Phenotype (%),[1],19%
same,Total Cell Count,[1],112
same,Population Apoptotic (%),[2],0%
same,Population Fragmented Nuclei (%),[2],3%
same,Population Healthy Nuclei (%),[2],92%
same,Population Hoechst High Intensity Objects (%),[2],8%
same,Population Membrane Permeable-Phenotype (%),[2],6%
same,Population Mitochondria Different-Phenotype (%),[2],16%
same,Population Mitotic Cells (%),[2],100%
same,Population Normal (%),[2],91%
same,Population Pyknosed Nuclei (%),[2],3%
same,Population Tubulin-Different-Phenotype (%),[2],24%
same,Total Cell Count,[2],66
same,Population Apoptotic (%),[3],67%
same,Population Fragmented Nuclei (%),[3],29%
same,Population Healthy Nuclei (%),[3],51%
same,Population Hoechst High Intensity Objects (%),[3],60%
same,Population Membrane Permeable-Phenotype (%),[3],36%
same,Population Mitochondria Different-Phenotype (%),[3],6%
same,Population Mitotic Cells (%),[3],32%
same,Population Normal (%),[3],39%
same,Population Pyknosed Nuclei (%),[3],19%
same,Population Tubulin-Different-Phenotype (%),[3],51%
same,Total Cell Count,[3],406
same,Population Apoptotic (%),[4],44%
same,Population Fragmented Nuclei (%),[4],4%
same,Population Healthy Nuclei (%),[4],81%
same,Population Hoechst High Intensity Objects (%),[4],8%
same,Population Membrane Permeable-Phenotype (%),[4],1%
same,Population Mitochondria Different-Phenotype (%),[4],9%
same,Population Mitotic Cells (%),[4],55%
same,Population Normal (%),[4],91%
same,Population Pyknosed Nuclei (%),[4],14%
same,Population Tubulin-Different-Phenotype (%),[4],9%
same,Total Cell Count,[4],59
same,Population Apoptotic (%),[5],55%
same,Population Fragmented Nuclei (%),[5],26%
same,Population Healthy Nuclei (%),[5],47%
same,Population Hoechst High Intensity Objects (%),[5],14%
same,Population Membrane Permeable-Phenotype (%),[5],36%
same,Population Mitochondria Different-Phenotype (%),[5],5%
same,Population Mitotic Cells (%),[5],45%
same,Population Normal (%),[5],85%
same,Population Pyknosed Nuclei (%),[5],26%
same,Population Tubulin-Different-Phenotype (%),[5],41%
same,Total Cell Count,[5],89
same,Population Apoptotic (%),[6],0%
same,Population Fragmented Nuclei (%),[6],7%
same,Population Healthy Nuclei (%),[6],85%
same,Population Hoechst High Intensity Objects (%),[6],5%
same,Population Membrane Permeable-Phenotype (%),[6],5%
same,Population Mitochondria Different-Phenotype (%),[6],10%
same,Population Mitotic Cells (%),[6],100%
same,Population Normal (%),[6],94%
same,Population Pyknosed Nuclei (%),[6],7%
same,Population Tubulin-Different-Phenotype (%),[6],23%
same,Total Cell Count,[6],69
same,Population Apoptotic (%),[7],65%
same,Population Fragmented Nuclei (%),[7],18%
same,Population Healthy Nuclei (%),[7],63%
same,Population Hoechst High Intensity Objects (%),[7],20%
same,Population Membrane Permeable-Phenotype (%),[7],29%
same,Population Mitochondria Different-Phenotype (%),[7],5%
same,Population Mitotic Cells (%),[7],34%
same,Population Normal (%),[7],79%
same,Population Pyknosed Nuclei (%),[7],18%
same,Population Tubulin-Different-Phenotype (%),[7],33%
same,Total Cell Count,[7],181
same,Population Apoptotic (%),[8],60%
same,Population Fragmented Nuclei (%),[8],5%
same,Population Healthy Nuclei (%),[8],88%
same,Population Hoechst High Intensity Objects (%),[8],5%
same,Population Membrane Permeable-Phenotype (%),[8],2%
same,Population Mitochondria Different-Phenotype (%),[8],6%
same,Population Mitotic Cells (%),[8],40%
same,Population Normal (%),[8],94%
same,Population Pyknosed Nuclei (%),[8],5%
same,Population Tubulin-Different-Phenotype (%),[8],16%
same,Total Cell Count,[8],73
same,Population Apoptotic (%),[9],52%
same,Population Fragmented Nuclei (%),[9],35%
same,Population Healthy Nuclei (%),[9],46%
same,Population Hoechst High Intensity Objects (%),[9],19%
same,Population Membrane Permeable-Phenotype (%),[9],20%
same,Population Mitochondria Different-Phenotype (%),[9],0%
same,Population Mitotic Cells (%),[9],47%
same,Population Normal (%),[9],80%
same,Population Pyknosed Nuclei (%),[9],17%
same,Population Tubulin-Different-Phenotype (%),[9],20%
same,Total Cell Count,[9],118
same,Population Apoptotic (%),[10],50%
same,Population Fragmented Nuclei (%),[10],26%
same,Population Healthy Nuclei (%),[10],71%
same,Population Hoechst High Intensity Objects (%),[10],30%
same,Population Membrane Permeable-Phenotype (%),[10],18%
same,Population Mitochondria Different-Phenotype (%),[10],3%
same,Population Mitotic Cells (%),[10],50%
same,Population Normal (%),[10],69%
same,Population Pyknosed Nuclei (%),[10],1%
same,Population Tubulin-Different-Phenotype (%),[10],33%
same,Total Cell Count,[10],161
same,Population Apoptotic (%),[11],53%
same,Population Fragmented Nuclei (%),[11],43%
same,Population Healthy Nuclei (%),[11],47%
same,Population Hoechst High Intensity Objects (%),[11],56%
same,Population Membrane Permeable-Phenotype (%),[11],29%
same,Population Mitochondria Different-Phenotype (%),[11],2%
same,Population Mitotic Cells (%),[11],46%
same,Population Normal (%),[11],43%
same,Population Pyknosed Nuclei (%),[11],9%
same,Population Tubulin-Different-Phenotype (%),[11],36%
same,Total Cell Count,[11],370
same,Population Apoptotic (%),[12],40%
same,Population Fragmented Nuclei (%),[12],23%
same,Population Healthy Nuclei (%),[12],69%
same,Population Hoechst High Intensity Objects (%),[12],15%
same,Population Membrane Permeable-Phenotype (%),[12],16%
same,Population Mitochondria Different-Phenotype (%),[12],0%
same,Population Mitotic Cells (%),[12],60%
same,Population Normal (%),[12],84%
same,Population Pyknosed Nuclei (%),[12],6%
same,Population Tubulin-Different-Phenotype (%),[12],18%
same,Total Cell Count,[12],90
